Data published in ChEMBL document CHEMBL3397044, “Discovery and in vitro and in vivo profiles of N-ethyl-N-[2-[3-(5-fluoro-2-pyridinyl)-1H-pyrazol-1-yl]ethyl]-2-(2H-1,2,3-triazol-2-yl)-benzamide as a novel class of dual orexin receptor antagonist” (Bioorg Med Chem, 2015).

Key:
[1] = target: T1, Orexin receptor type 2 (Homo sapiens) (UniProt O43614); experiment: Antagonist activity against human OX2 receptor expressed in CHO cells assessed as reduction in [Ala6,12]orexin-A-induced intracellular Ca2+ mobilization incubated for 30 mins by Fluo-4 AM dye based fluorescence assay; assay type: functional, cell-based
T1 sequence (whole entry): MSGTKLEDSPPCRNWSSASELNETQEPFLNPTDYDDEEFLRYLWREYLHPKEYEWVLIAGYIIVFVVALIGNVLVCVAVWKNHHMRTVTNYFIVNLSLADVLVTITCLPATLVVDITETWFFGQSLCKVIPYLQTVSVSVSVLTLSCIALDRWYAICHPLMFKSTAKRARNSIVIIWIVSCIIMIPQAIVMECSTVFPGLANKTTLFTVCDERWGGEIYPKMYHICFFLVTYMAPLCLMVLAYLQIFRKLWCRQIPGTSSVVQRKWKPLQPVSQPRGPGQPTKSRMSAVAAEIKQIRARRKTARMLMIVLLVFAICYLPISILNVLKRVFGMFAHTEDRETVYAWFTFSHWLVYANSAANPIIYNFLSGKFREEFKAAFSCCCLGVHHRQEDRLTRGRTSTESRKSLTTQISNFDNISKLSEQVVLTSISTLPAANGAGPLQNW
Summary of the method: (§1)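 Cells seeded 2.4 × 10⁴/well, cultured 18 h. Loaded with Fluo-4 AM (0.5 µM final) in HBSS, 20 mM HEPES, 0.1% BSA, 2.5 mM probenecid, 0.2 mg/mL amaranth, pH 7.4, 37 °C 1 h. Washed, then antagonist for 30 min at room temperature. Peak minus basal fluorescence normalized to the [Ala6,12]orexin-A maximum. Kb = IC50/(1+[L]/EC50). At least three independent runs in duplicate.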

[2] = target: T2, Orexin/Hypocretin receptor type 1 (Homo sapiens) (UniProt O43613); experiment: Antagonist activity against human OX1 receptor expressed in CHO cells assessed as reduction in [Ala6,12]orexin-A-induced intracellular Ca2+ mobilization incubated for 30 mins by Fluo-4 AM dye based fluorescence assay; assay type: functional, cell-based; summary of the method: as §1
T2 sequence (whole entry): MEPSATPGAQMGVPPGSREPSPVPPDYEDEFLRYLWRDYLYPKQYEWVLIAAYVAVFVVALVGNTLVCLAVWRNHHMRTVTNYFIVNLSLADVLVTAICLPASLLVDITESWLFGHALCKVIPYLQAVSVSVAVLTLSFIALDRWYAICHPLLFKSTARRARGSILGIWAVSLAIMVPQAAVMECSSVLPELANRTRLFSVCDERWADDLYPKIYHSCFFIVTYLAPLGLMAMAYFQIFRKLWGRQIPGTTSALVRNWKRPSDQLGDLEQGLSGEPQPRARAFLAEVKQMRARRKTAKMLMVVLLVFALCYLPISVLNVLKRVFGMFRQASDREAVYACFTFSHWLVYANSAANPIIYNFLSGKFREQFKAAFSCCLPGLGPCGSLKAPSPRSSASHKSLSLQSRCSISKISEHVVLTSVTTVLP

[3] = Drug metabolism in human liver microsomes at 5 uM after 15 mins; assay type: ADME; details: read-out: Drug metabolism
Summary of the method: (§2)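 Liver microsomes at 1 mg protein/mL with 5 µM compound, incubated 15 min. Value reported as percentage of compound metabolized.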

Rattus norvegicus = experiment: Toxicity in Wistar rat assessed as effect on rotarod performance at 10 mg/kg, ip administered 30 mins prior to the test by rotarod test; assay type: organism-based; parameters: dose 10 mg/kg, route intraperitoneal; details: in vivo, 0.5 h
[4] = Half life in human; assay type: ADME, organism-based; details: in vivo
[5] = Volume of distribution in Sprague-Dawley rat at 2 mg/kg, iv; assay type: ADME, organism-based; parameters: dose 2 mg/kg, route intravenous; details: in vivo
Summary of the method: (§3)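 Fasted male Sprague–Dawley rats (n = 3) given 2 mg/kg iv. Vd and CL taken from the iv profile. T1/2 calculated as ln2·Vd/CL.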

[6] = Oral bioavailability in dog at 3 mg/kg; assay type: ADME, organism-based, Canis lupus familiaris; details: in vivo
Summary of the method: (§4)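 Fasted male rats dosed orally at 10 mg/kg, and male dogs at 3 mg/kg (n = 3). Tmax read from the oral profile. F calculated against the iv arm (rat 2 mg/kg, dog 0.5 mg/kg).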

[7] = Ratio of drug level in brain to plasma in Sprague-Dawley rat at 30 mg/kg, ip; assay type: ADME, organism-based; parameters: dose 30 mg/kg, route intraperitoneal; details: read-out: BPR
Summary of the method: (§5)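 Male rats dosed ip at 30 mg/kg. Drug concentrations measured in brain, CSF and plasma, and reported as brain/plasma and CSF/plasma ratios.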

[8] = Half life in dog at 0.5 mg/kg, iv; assay type: ADME, organism-based, Canis lupus familiaris; parameters: dose 0.5 mg/kg, route intravenous; details: in vivo
Summary of the method: (§6)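 Male dogs given 0.5 mg/kg iv (n = 3). Vd and CL derived from the iv profile. T1/2 = ln2·Vd/CL.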

[9] = Drug metabolism in dog liver microsomes at 5 uM after 15 mins; assay type: ADME, Canis lupus familiaris; details: read-out: Drug metabolism; summary of the method: as §2
[10] = Tmax in Sprague-Dawley rat at 30 mg/kg, po; assay type: ADME, organism-based; parameters: dose 30 mg/kg, route oral; details: in vivo
[11] = Tmax in dog at 3 mg/kg, po; assay type: ADME, organism-based, Canis lupus familiaris; parameters: dose 3 mg/kg, route oral; details: in vivo; summary of the method: as §4
[12] = Ratio of drug level in CSF to plasma in Sprague-Dawley rat at 30 mg/kg, ip; assay type: ADME, organism-based; parameters: dose 30 mg/kg, route intraperitoneal; summary of the method: as §5
[13] = Volume of distribution in dog at 0.5 mg/kg, iv; assay type: ADME, organism-based, Canis lupus familiaris; parameters: dose 0.5 mg/kg, route intravenous; details: in vivo; summary of the method: as §6
[14] = Drug metabolism in rat liver microsomes at 5 uM after 15 mins; assay type: ADME; details: read-out: Drug metabolism; summary of the method: as §2
[15] = Clearance in Sprague-Dawley rat at 2 mg/kg, iv; assay type: ADME, organism-based; parameters: dose 2 mg/kg, route intravenous; details: in vivo; summary of the method: as §3
[16] = Clearance in dog at 0.5 mg/kg, iv; assay type: ADME, organism-based, Canis lupus familiaris; parameters: dose 0.5 mg/kg, route intravenous; details: in vivo; summary of the method: as §6
[17] = Half life in Sprague-Dawley rat at 2 mg/kg, iv; assay type: ADME, organism-based; parameters: dose 2 mg/kg, route intravenous; details: in vivo; summary of the method: as §3
[18] = Oral bioavailability in Sprague-Dawley rat at 30 mg/kg; assay type: ADME, organism-based; details: in vivo

Cc1ccc(-n2nccn2)c(C(=O)NCCn2ccc(-c3ccc(F)cn3)n2)c1
Kb [1]: 376 nM
Kb [2]: 152 nM

CCN(CCn1ccc(-c2ccc(F)cn2)n1)C(=O)c1cc(Cl)ccc1-n1nccn1
Kb [1]: 2.82 nM
metabolised at 0.25 h, 5 µM [3]: 46.9%
Kb [2]: 1.48 nM

CCN(CCn1ccc(-c2cc(C(F)(F)F)ccn2)n1)C(=O)c1cc(C)ccc1-n1nccn1
Kb [1]: 66.4 nM
Kb [2]: 28 nM

CCN(CCn1ccc(-c2ccc(C(F)(F)F)cn2)n1)C(=O)c1cc(C)ccc1-n1nccn1
Kb [1]: 902 nM
Kb [2]: 48.6 nM

CCN(CCn1ccc(-c2cccc(C)n2)n1)C(=O)c1cc(C)ccc1-n1nccn1
Kb [1]: 1.96 nM
Kb [2]: 0.41 nM

CCN(CCc1noc(-c2ccc(F)cn2)n1)C(=O)c1cc(C)ccc1-n1nccn1
Kb [1]: 23 nM
Kb [2]: 8.09 nM

CCN(CCn1ccc(-c2cccc(C(F)(F)F)n2)n1)C(=O)c1cc(C)ccc1-n1nccn1
Kb [1]: 3.92 nM
Kb [2]: 3.19 nM

Cc1ccc(-c2nc3ccc(C)cn3c2CC(=O)N(C)C)cc1 [ZOLPIDEM]
Activity (Rattus norvegicus): Toxic

CCN(CCn1ccc(-c2ccc(F)cn2)n1)C(=O)c1cc(F)ccc1-n1nccn1
Kb [1]: 11.4 nM
metabolised at 0.25 h, 5 µM [3]: 35.3%
Kb [2]: 6.67 nM

CCN(CCn1ccc(-c2ccc(F)cn2)n1)C(=O)c1cc(C)ccc1-n1nccn1
Kb [1]: 0.89 nM
metabolised at 0.25 h, 5 µM [3]: 35%
Kb [2]: 0.43 nM

CCN(CCn1cc(-c2ccc(F)cn2)cn1)C(=O)c1cc(C)ccc1-n1nccn1
Kb [1]: 7.22 nM
Kb [2]: 3.81 nM

Cc1ccc(-n2nccn2)c(C(=O)N(C)CCn2ccc(-c3ccc(F)cn3)n2)c1
Kb [1]: 8.58 nM
Kb [2]: 2.27 nM

CCN(CCn1ccc(-c2ccc(F)cc2)n1)C(=O)c1cc(C)ccc1-n1nccn1
Kb [1]: 1.25 nM
Kb [2]: 0.32 nM

Cc1nc(C(=O)N2CCCC[C@H]2CNC(=O)c2cccc3occc23)c(-c2ccc(F)cc2)s1 [SB-649868]
half-life [4]: 204 min

CCN(CCc1cc(-c2ccc(F)cn2)on1)C(=O)c1cc(C)ccc1-n1nccn1
Kb [1]: 19.8 nM
Kb [2]: 15.2 nM

CCN(CCn1ccc(-c2ccc(F)cn2)n1)C(=O)c1cc(OC)ccc1-n1nccn1
Kb [1]: 638 nM
Kb [2]: 119 nM

CCN(CCn1ccc(-c2ccc(F)cn2)n1)C(=O)c1cc(C)ccc1-c1ncccn1
Kb [1]: 4.01 nM
metabolised at 0.25 h, 5 µM [3]: 19.7%
Vd [5]: 1.79 L/kg
bioavailability [6]: 100%
Kp [7]: 0.13
half-life [8]: 67.8 min
metabolised at 0.25 h, 5 µM [9]: 10.1%
Tmax [10]: 40 min
Kb [2]: 2.52 nM
Tmax [11]: 30 min
Kp [12]: 0.03
Vd [13]: 1.29 L/kg
metabolised at 0.25 h, 5 µM [14]: 97.3%
clearance [15]: 65.2 mL/min/kg
clearance [16]: 13.1 mL/min/kg
half-life [17]: 19.1 min
bioavailability [18]: 4.62%

Cc1ccc(-n2nccn2)c(C(=O)N(CCn2ccc(-c3ccc(F)cn3)n2)C(C)C)c1
Kb [1]: 37.9 nM
Kb [2]: 38.5 nM

Cc1ccc(-n2nccn2)c(C(=O)N2CCN(c3nc4cc(Cl)ccc4o3)CC[C@H]2C)c1 [SUVOREXANT]
half-life [4]: 540 min

CCN(CCc1cc(-c2ccc(F)cn2)no1)C(=O)c1cc(C)ccc1-n1nccn1
Kb [1]: 32.2 nM
Kb [2]: 45.5 nM
